ChEMBL document CHEMBL3877287, “Analogue based drug design, synthesis, molecular docking and anticancer evaluation of novel chromene sulfonamide hybrids as aromatase inhibitors and apoptosis enhancers” (Eur J Med Chem, 2016)

Experiments:
[1] = Cytotoxicity against human T47D cells after 48 hrs by sulforhodamine B assay; format: functional, cell-based
Outline: (§1)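 Cells grown in RPMI 1640 with 10% heat-inactivated FBS and 1% penicillin-streptomycin-amphotericin B at 37 °C, 5% CO2, passages 5–20. Plated at 10⁴ cells/well with 24 h recovery. Exposed to 5, 12, 25 and 50 μmol/L from DMSO stock (final DMSO <0.1%), triplicate wells, 48 h. TCA-fixed, SRB-stained, read by ELISA reader. IC50 fitted with Hill-type equation.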

[2] = target: T1, Aromatase (Homo sapiens, UniProt P11511); experiment: Inhibition of aromatase activity in human T47D cells at 100 uL after 24 hrs; format: cell-based; parameters: concentration or dose not given beside the values
T1 sequence (P11511 whole entry): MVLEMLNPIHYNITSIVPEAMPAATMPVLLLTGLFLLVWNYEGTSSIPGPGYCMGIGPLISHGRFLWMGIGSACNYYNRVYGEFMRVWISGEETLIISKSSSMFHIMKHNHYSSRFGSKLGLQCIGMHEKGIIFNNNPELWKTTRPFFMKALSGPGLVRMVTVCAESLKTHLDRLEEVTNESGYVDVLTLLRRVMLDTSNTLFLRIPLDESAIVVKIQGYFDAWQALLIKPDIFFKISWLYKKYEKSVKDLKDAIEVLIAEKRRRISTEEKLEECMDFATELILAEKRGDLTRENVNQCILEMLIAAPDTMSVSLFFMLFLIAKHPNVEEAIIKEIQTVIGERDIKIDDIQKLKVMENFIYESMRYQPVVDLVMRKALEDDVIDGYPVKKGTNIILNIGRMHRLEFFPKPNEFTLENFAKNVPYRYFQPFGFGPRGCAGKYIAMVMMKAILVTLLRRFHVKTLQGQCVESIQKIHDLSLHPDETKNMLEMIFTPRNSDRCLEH
Outline: (§2)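 T47D cells in RPMI 1640 with 10% FBS and 1% penicillin-streptomycin, seeded at 1.2–1.8 × 10,000 cells/well in 100 µL medium plus 100 µL compound. Cells treated 24 h, including serial dilutions for IC50. Aromatase (CYP19A1) then measured with a human ELISA kit.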

[3] = target: T1, Aromatase; experiment: Inhibition of aromatase activity in human T47D cells after 24 hrs; format: cell-based; outline: as §2
[4] = Induction of apoptosis in human T47D cells assessed as upregulation of caspase 8 at IC50 after 48 hrs by ELISA method relative to control; format: functional, cell-based
Outline: (§3)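 Cells grown in RPMI 1640 with 10% FBS at 37 °C, plated at 1.2–1.8 × 10,000 cells/well and exposed to compound for 48 h. Lysed in cell extraction buffer, diluted in standard diluent. Caspase-8 and caspase-9 measured separately by human ELISA, absorbance 450 nm. Fold versus control.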

[5] = tested on: T47D; experiment: Induction of apoptosis in human T47D cells assessed as decrease in Bcl-xl level at IC50 relative to control; format: functional
[6] = tested on: T47D; experiment: Induction of apoptosis in human T47D cells assessed as Bax level at IC50 (reference value: 24.6 IU/ml); format: functional
[7] = Induction of apoptosis in human T47D cells assessed as upregulation of active caspase 3 level at IC50 by immunoassay relative to control; format: functional, cell-based
Outline: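 Cells washed with PBS and lysed in extraction buffer with protease inhibitors (1 mL per 10⁷ cells). Lysate diluted just before assay. Active caspase-3 measured by human sandwich immunoassay with absorbance at 450 nm read within 30 min. Expressed as fold versus control cells.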

[8] = Induction of apoptosis in human T47D cells assessed as upregulation of active caspase 3 level by immunoassay relative to letrozole; format: functional, cell-based
[9] = Induction of apoptosis in human T47D cells assessed as upregulation of caspase 9 at IC50 after 48 hrs by ELISA method relative to control; format: functional, cell-based; outline: as §3
[10] = tested on: T47D; experiment: Induction of apoptosis in human T47D cells assessed as Bcl-xl level at IC50 (reference value: 754565 IU/ml); format: functional
[11] = tested on: T47D; experiment: Induction of apoptosis in human T47D cells assessed as Bcl2 level at IC50 (reference value: 568019 IU/ml); format: functional
[12] = Cytotoxicity against human 184A1 cells after 48 hrs by sulforhodamine B assay; format: toxicity, cell-based; outline: as §1
[13] = tested on: T47D; experiment: Induction of apoptosis in human T47D cells assessed as decrease in Bcl2 level at IC50 relative to control; format: functional
[14] = tested on: T47D; experiment: Induction of apoptosis in human T47D cells assessed as increase in Bax/Bcl2 ratio at IC50 relative to control; format: functional
[15] = Cell cycle arrest in human T47D cells assessed as G1 phase accumulation at 9.2 uM by propidium iodide staining based cytometry (reference value: 64.92%); format: functional
Outline: (§4)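 T47D cells exposed to test compound at 9.2 μM. Cells stained with propidium iodide per kit procedure and run on a DNA cytometer. PBMCs of known DNA content served as reference for DNA index. Percent of cells in G1, S and G2/M phases compared with untreated control.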

[16] = Cell cycle arrest in human T47D cells assessed as S phase accumulation at 9.2 uM by propidium iodide staining based cytometry (reference value: 17.14%); format: functional; outline: as §4
[17] = tested on: T47D; experiment: Induction of apoptosis in human T47D cells at 9.2 uM by propidium iodide staining based cytometry (reference value: 2.13%); format: functional
[18] = Cell cycle arrest in human T47D cells assessed as G2/M phase accumulation at 9.2 uM by propidium iodide staining based cytometry (reference value: 15.81%); format: functional; outline: as §4

Structure (SMILES)	inhibition (INH) [2] [%]	IC50 [1] [µM]	also measured
Cc1cc(NS(=O)(=O)c2ccc(N/C=C\C(=O)c3cc4ccccc4oc3=O)cc2)nc(C)n1	–	100	–
O=C(/C=C\Nc1ccc(S(=O)(=O)Nc2cnc3ccccc3n2)cc1)c1cc2ccccc2oc1=O	–	86.9	–
NS(=O)(=O)c1ccc(N/C=C\C(=O)c2cc3ccccc3oc2=O)cc1	–	109	–
Cc1nnc(NS(=O)(=O)c2ccc(N/C=C\C(=O)c3cc4ccccc4oc3=O)cc2)s1	–	94	–
COc1cnc(NS(=O)(=O)c2ccc(N/C=C\C(=O)c3cc4ccccc4oc3=O)cc2)nc1	81	8.8	fold change (FC) [4]: 21.8; fold change (FC) [5]: 111.35; Activity [6]: 176887 IU/ml; fold change (FC) [7]: 20.6; fold change (FC) [8]: 1.3; fold change (FC) [9]: 9.91; IC50 [3]: 6.07 µM; Activity [10]: 6776 IU/ml; Activity [11]: 693 IU/ml; IC50 at 48 h [12]: 172 µM; fold change (FC) [13]: 819.65; fold change (FC) [14]: 5936
COc1cccc2c1C(=O)c1c(O)c3c(c(O)c1C2=O)C[C@@](O)(C(=O)CO)C[C@@H]3O[C@H]1C[C@H](N)[C@H](O)[C@H](C)O1 [DOXORUBICIN]	–	9.8	–
Nc1ccc(S(=O)(=O)c2ccc(N/C=C\C(=O)c3cc4ccccc4oc3=O)cc2)cc1	–	91.9	–
O=C(C=CNc1ccc(S(=O)(=O)c2ccc(NC=CC(=O)c3cc4ccccc4oc3=O)cc2)cc1)c1cc2ccccc2oc1=O	–	70.3	–
CN(C)/C=C/C(=O)c1cc2ccccc2oc1=O	–	146	–
O=C(/C=C\Nc1ccc(S(=O)(=O)Nc2ccc3cn[nH]c3c2)cc1)c1cc2ccccc2oc1=O	–	96.5	–

Now from value to molecule, other results behind:

inhibition (INH) [2] [%]	Structure (SMILES)	IC50 [1] [µM]	also measured
44	COc1cc(NS(=O)(=O)c2ccc(N/C=C\C(=O)c3cc4ccccc4oc3=O)cc2)nc(OC)n1	37.8	–
30	Cc1cc(C)nc(NS(=O)(=O)c2ccc(N/C=C\C(=O)c3cc4ccccc4oc3=O)cc2)n1	62.2	–
20	Cc1noc(NS(=O)(=O)c2ccc(N/C=C\C(=O)c3cc4ccccc4oc3=O)cc2)c1C	68.4	–
67	Cc1ccnc(NS(=O)(=O)c2ccc(N/C=C\C(=O)c3cc4ccccc4oc3=O)cc2)n1	24.5	IC50 [3]: 9.52 µM
69	COc1ncnc(NS(=O)(=O)c2ccc(N/C=C\C(=O)c3cc4ccccc4oc3=O)cc2)c1OC	9.8	IC50 [3]: 4.66 µM
30	N=C(N)NS(=O)(=O)c1ccc(N/C=C\C(=O)c2cc3ccccc3oc2=O)cc1	87.6	–
70	O=C(/C=C\Nc1ccc(S(=O)(=O)Nc2ccnn2-c2ccccc2)cc1)c1cc2ccccc2oc1=O	9.2	Activity [15]: 9.2%; fold change (FC) [4]: 40; fold change (FC) [5]: 1965; Activity [6]: 402127 IU/ml; fold change (FC) [7]: 45; fold change (FC) [8]: 3; fold change (FC) [9]: 10; IC50 [3]: 5.09 µM; Activity [10]: 384 IU/ml; Activity [16]: 14.6%; Activity [11]: 1540 IU/ml; IC50 at 48 h [12]: 184 µM; Activity [17]: 31.7%; fold change (FC) [13]: 369; fold change (FC) [14]: 33000; Activity [18]: 44.5%
28	Cc1cc(NS(=O)(=O)c2ccc(N/C=C\C(=O)c3cc4ccccc4oc3=O)cc2)on1	75.6	–
65	O=C(/C=C\Nc1ccc(S(=O)(=O)Nc2ccccn2)cc1)c1cc2ccccc2oc1=O	37.6	IC50 [3]: 12.5 µM
41	O=C(/C=C\Nc1ccc(S(=O)(=O)Nc2ncccn2)cc1)c1cc2ccccc2oc1=O	75.2	–
